# Published values gathered from unrelated publications.
# Each line is one published result; the experiments were not run side by side.
SMILES,host,medium,route,dose,setting,half-life [min]
CC(C(=O)Nc1c(F)cccc1F)N1CCN(c2ccccc2)CC1 (stereo not shown),female C57BL/6 mouse,brain,intraperitoneal,10 mg/kg,,~27
CC1=NN(/C(=N/c2nnc(C)s2)Nc2ccc(C)c(C)c2)C(c2cc(F)c(F)c(F)c2)S1 (stereo not shown),male CD-1 mouse,plasma,intravenous,1 mg/kg,,93.6
O=C(ONc1nc2nonc2nc1Nc1ccccc1F)c1ccc(OC(F)(F)F)cc1,male C57BL/6 mouse,plasma,oral,10 mg/kg,,15 to 27
FC(F)(F)c1nc2c(-c3cc(Cl)cc(Cl)c3)ccnc2[nH]1,male C57BL/6 mouse,plasma,oral,10 mg/kg,,> 900
CCOc1ccc(N(C)S(=O)(=O)c2cc(Cl)sc2C(=O)Nc2cc(Cl)cc(C(=O)O)c2)cc1OC,male C57BL/6 mouse,brain,intraperitoneal,10 mg/kg,,33.5
CN1CCN(C(=O)[C@H](CCCN[C@@H]2C[C@H]2c2ccc(F)cc2)NC(=O)c2ccc(-n3ccnn3)cc2)CC1,CD-1 mouse,plasma,oral,10 mg/kg,,299
COc1cc(C(=O)OCCCN2CCCN(CCCOC(=O)c3cc(OC)c(OC)c(OC)c3)CC2)cc(OC)c1OC,male CD-1 mouse,brain,subcutaneous,,,50.4
CCN1CCN(Cc2ccc(NC(=O)c3ccc(C)c(NC(=O)c4cncc(-c5cccs5)c4)c3)cc2C(F)(F)F)CC1,mouse,plasma,intraperitoneal,15 mg/kg,single dose,145
Nc1ncn([C@H]2C[C@H](O)[C@@H](CO)O2)c(=O)n1,female C57BL/6 mouse,plasma,intravenous,0.4 mg/kg,,46.2
CCOC(=O)c1cc(Cl)cc(NC(=O)c2sc(Cl)cc2S(=O)(=O)N(C)c2ccc(OCC)c(OC)c2)c1,male C57BL/6 mouse,brain,intraperitoneal,10 mg/kg,,128
CC(C)C[C@H](NC(=O)[C@@H]1COCCCCCC(=O)N2C[C@H](F)C[C@H]2C(=O)N1)C(=O)[C@@]1(C)CO1,male BALB/c mouse,plasma,oral,150 mg/kg,,47.4
C=CS(=O)(=O)c1ccc(Nc2nc(OCC3CCCCC3)c3nc[nH]c3n2)cc1,male BALB/c mouse,plasma,intravenous,20 mg/kg,single dose,316
CC(=O)O[C@@]12CO[C@@H]1C[C@H](O)[C@@]1(C)C(=O)[C@H](O)C3=C(C)[C@@H](OC(=O)[C@H](O)[C@@H](NC(=O)OC(C)(C)C)c4ccccc4)C[C@@](O)([C@@H](OC(=O)c4ccccc4)[C@H]21)C3(C)C,male Kunming mouse,lung,oral,20 mg/kg,,36
